Laboratory results: ChEMBL document CHEMBL4251664, “Biocompatible Boron-Containing Prodrugs of Belinostat for the Potential Treatment of Solid Tumors” (ACS Med Chem Lett, 2018)
Calls of active or inactive are those of the source. The calls are words filed in the database; no cut-off is given here.

Legend:
HeLa [1] = test: Antiproliferative activity against human HeLa cells after 72 hrs by resazurin dye based fluorescence assay; type: functional, cell-based
MCF7 [2] = test: Antiproliferative activity against human MCF7 cells after 72 hrs by resazurin dye based fluorescence assay; type: functional, cell-based; details: MCF7, 72 h
SK-MEL-28 = test: Antiproliferative activity against human SK-MEL-28 cells after 72 hrs by resazurin dye based fluorescence assay; type: functional, cell-based; details: SK-MEL-28, 72 h
NCI-H460 = test: Antiproliferative activity against human NCI-H460 cells after 72 hrs by resazurin dye based fluorescence assay; type: functional, cell-based; details: NCI-H460, 72 h
MDA-MB-231 [3] = test: Prodrug conversion in human MDA-MB-231 cells assessed as belinostat level after 4 days by UHPLC-MS/MS analysis; type: ADME, cell-based; details: mda-mb-231, 96 h
Method in brief: (§1)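 MDA-MB-231 or HeLa cells were incubated with the pinacol boronate prodrug, and culture medium was sampled daily from day 1 to day 6. The prodrug, boronic acid forms and belinostat were separated, identified and quantified by HPLC coupled to an Orbitrap mass spectrometer. Results are in ng/mL as mean ± SEM of triplicate experiments.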

MDA-MB-231 [4] = test: Prodrug conversion in human MDA-MB-231 cells assessed as (E)-4-((3-(3-(N-phenylsulfamoyl)phenyl)acrylamidooxy)methyl)phenylboronic acid level after 1 day by UHPLC-MS/MS analysis; type: ADME, cell-based; details: mda-mb-231, 24 h; method in brief: as §1
MDA-MB-231 [5] = test: Prodrug conversion in human MDA-MB-231 cells assessed as (E)-4-((3-(3-(N-phenylsulfamoyl)phenyl)acrylamidooxy)methyl)phenylboronic acid level after 2 days by UHPLC-MS/MS analysis; type: ADME, cell-based; details: mda-mb-231, 48 h; method in brief: as §1
MDA-MB-231 [6] = test: Prodrug conversion in human MDA-MB-231 cells assessed as (E)-4-((3-(3-(N-phenylsulfamoyl)phenyl)acrylamidooxy)methyl)phenylboronic acid level after 3 days by UHPLC-MS/MS analysis; type: ADME, cell-based; details: mda-mb-231, 72 h; method in brief: as §1
MDA-MB-231 [7] = test: Prodrug conversion in human MDA-MB-231 cells assessed as (E)-4-((3-(3-(N-phenylsulfamoyl)phenyl)acrylamidooxy)methyl)phenylboronic acid level after 4 days by UHPLC-MS/MS analysis; type: ADME, cell-based; details: mda-mb-231, 96 h; method in brief: as §1
MDA-MB-231 [8] = test: Prodrug conversion in human MDA-MB-231 cells assessed as (E)-4-((3-(3-(N-phenylsulfamoyl)phenyl)acrylamidooxy)methyl)phenylboronic acid level after 5 days by UHPLC-MS/MS analysis; type: ADME, cell-based; details: mda-mb-231, 120 h; method in brief: as §1
MDA-MB-231 [9] = test: Prodrug conversion in human MDA-MB-231 cells assessed as (E)-4-((3-(3-(N-phenylsulfamoyl)phenyl)acrylamidooxy)methyl)phenylboronic acid level after 6 days by UHPLC-MS/MS analysis; type: ADME, cell-based; details: mda-mb-231, 144 h; method in brief: as §1
HeLa [10] = test: Prodrug conversion in human HeLa cells assessed as belinostat level after 3 days by UHPLC-MS/MS analysis; type: ADME, cell-based; details: 72 h; method in brief: as §1
HeLa [11] = test: Prodrug conversion in human HeLa cells assessed as (E)-4-((3-(3-(N-phenylsulfamoyl)phenyl)acrylamidooxy)methyl)phenylboronic acid level after 4 days by UHPLC-MS/MS analysis; type: ADME, cell-based; details: 96 h; method in brief: as §1
HeLa [12] = test: Prodrug conversion in human HeLa cells assessed as (E)-4-((3-(3-(N-phenylsulfamoyl)phenyl)acrylamidooxy)methyl)phenylboronic acid level after 5 days by UHPLC-MS/MS analysis; type: ADME, cell-based; details: 120 h; method in brief: as §1
Histone deacetylase = test: Inhibition of HDAC in human cell lysates using fluoro-substrate peptide/fluoro-deacetylated peptide as substrate incubated for 20 mins measured at 1 to 2 mins interval for 30 to 60 mins by fluorescence assay; type: protein assay
Histone deacetylase 8 = molecular target: T1, Histone deacetylase 8 (Homo sapiens, UniProt Q9BY41); test: Inhibition of human HDAC8 using RHK(Ac)K(Ac)AMC as substrate
T1 sequence (Q9BY41 whole entry): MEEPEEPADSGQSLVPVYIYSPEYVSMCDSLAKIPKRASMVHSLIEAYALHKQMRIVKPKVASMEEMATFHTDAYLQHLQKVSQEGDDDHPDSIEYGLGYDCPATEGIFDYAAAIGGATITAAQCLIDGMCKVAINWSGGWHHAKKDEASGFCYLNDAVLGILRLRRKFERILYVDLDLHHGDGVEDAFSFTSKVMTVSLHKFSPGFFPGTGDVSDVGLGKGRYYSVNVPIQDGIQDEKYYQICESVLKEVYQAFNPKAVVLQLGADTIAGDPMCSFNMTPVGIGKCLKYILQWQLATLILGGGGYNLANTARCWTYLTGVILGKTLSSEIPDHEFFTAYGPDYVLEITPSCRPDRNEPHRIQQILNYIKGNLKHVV

MCF7 [13] = test: Antitumor activity against human MCF7 cells implanted in ovariectomized nu/nu mouse assessed as tumor remission at 10 mg/kg, sc administered once daily for 22 days measured at 1 day interval for 3 weeks during compound dosing; type: functional, organism-based
MCF7 [14] = test: Antitumor activity against human MCF7 cells implanted in ovariectomized nu/nu mouse assessed as tumor volume at 10 mg/kg, sc administered once daily for 22 days measured post last dose (reference value: 869 +/- 173 mm3); type: functional
MCF7 [15] = test: Antitumor activity against human MCF7 cells implanted in ovariectomized nu/nu mouse assessed as tumor weight at 10 mg/kg, sc administered once daily for 22 days measured post last dose (reference value: 743 +/- 142 mg); type: functional
Mus musculus = test: Toxicity in ovariectomized nu/nu mouse implanted with human MCF7 cells assessed as effect on body weight at 10 mg/kg, sc administered once daily for 22 days; type: organism-based; details: in vivo, 528 h
Method in brief: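 MCF-7 xenograft in mice, dosed 10 mg/kg/day by subcutaneous injection alongside a vehicle group. Treatment ran 22 days. Body weights were compared with the vehicle group, and tumour volume was measured over the same period. At the end, mice were sacrificed and tumours removed.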

[16] = Drug uptake in tumor of ovariectomized nu/nu mouse implanted with human MCF7 cells assessed as (E)-4-((3-(3-(N-phenylsulfamoyl)phenyl)acrylamidooxy)methyl)phenylboronic acid level at 10 mg/kg, sc administered once daily for 22 days measured post last dose by HPLC-MS/MS analysis; type: ADME, organism-based, Neoplasm; details: in vivo, 528 h
Method in brief: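 After 22 days of 10 mg/kg/day subcutaneous dosing in MCF-7 xenograft mice, animals were sacrificed. Tumours were excised, homogenized and extracted, then analysed by HPLC–MS/MS for belinostat and the free boronic acid. Results are expressed as ng/g tissue.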

IC50 (HeLa [1]): 273 nM | IC50 (MCF7 [2]): 1460 nM | IC50 (SK-MEL-28): 678 nM | IC50 (NCI-H460): 430 nM | Drug metabolism (MDA-MB-231 [3]): 19.8 ng/mL | Drug metabolism (MDA-MB-231 [4]): 331.8 ng/mL | Drug metabolism (MDA-MB-231 [5]): 268.5 ng/mL | Drug metabolism (MDA-MB-231 [6]): 246.9 ng/mL | Drug metabolism (MDA-MB-231 [7]): 171.8 ng/mL | Drug metabolism (MDA-MB-231 [8]): 145.8 ng/mL | Drug metabolism (MDA-MB-231 [9]): 130.9 ng/mL | Drug metabolism (HeLa [10]): 13.4 ng/mL | Drug metabolism (HeLa [11]): 107 ng/mL | Drug metabolism (HeLa [12]): 82.7 ng/mL | EC50 (Histone deacetylase): 350 nM | EC50 (Histone deacetylase 8): 341000 nM | Drug uptake [16]: 51 ng/g
SMILES: CC1(C)OB(c2ccc(CONC(=O)/C=C/c3cccc(S(=O)(=O)Nc4ccccc4)c3)cc2)OC1(C)C
Activity (MCF7 [13]): Active | Activity (MCF7 [14]): 127 mm3 | Activity (MCF7 [15]): 109 mg | Activity (Mus musculus): Non-Toxic
